These results are taken from ChEMBL document CHEMBL2021903, “3-Deoxy-3,4-dehydro analogs of XM462. Preparation and activity on sphingolipid metabolism and cell fate” (Bioorg Med Chem, 2012).

Calls of active or inactive are those of the source. The rule behind the calls is not given here.

Experiment [1] relates to HCT-116. Briefly: Effect on sphingolipidome in human HCT116 cells assessed as increase in C18-ceramide per 10^6 cells at 10 uM after 14 hrs by UPLC-TOF analysis relative to control (reference value: 3.9 +/- 0.3 pmol/10^6 cells). Type of experiment: functional. A digest of the protocol: (§1)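 Cells incubated with compound at 10 µM, 24 h (A549) or 14 h (HCT116); lipids then extracted and profiled. Long-chain bases and phosphates were read by LC-MS/MS (positive electrospray, selected reaction monitoring, C17-dihydrosphingosine and C17-dihydrosphingosine-1-phosphate transitions monitored). Amounts expressed as pmol per 10⁶ cells. Mean ± SD of triplicates; unpaired two-tailed t-test versus control.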

Experiment [2] relates to HCT-116. Briefly: Effect on sphingolipidome in human HCT116 cells assessed as sphingosine-1-phosphate level per 10^6 cells at 10 uM after 14 hrs by UPLC-TOF analysis (reference value: 1.49 +/- 0.70/10^6 cells). Type of experiment: functional. A digest of the protocol:
as §1

Experiment [3] deals with HCT-116. Briefly: Effect on sphingolipidome in human HCT116 cells assessed as increase in dihydrosphingomyelins per 10^6 cells at 10 uM after 14 hrs by UPLC-TOF analysis relative to control. The experiment is classed as functional, cell-based. A digest of the protocol:
as §1

The test system of experiment [4] is HCT-116. Briefly: Effect on sphingolipidome in human HCT116 cells assessed as reduction in C24-ceramide per 10^6 cells at 10 uM after 14 hrs by UPLC-TOF analysis relative to control. The experiment is classed as functional, cell-based. The procedure, abridged: as §1
Experiment [5] has as its system HCT-116. Briefly: Effect on sphingolipidome in human HCT116 cells assessed as increase in dihydroceramide per 10^6 cells at 10 uM after 14 hrs by UPLC-TOF analysis relative to control. The experiment is classed as functional. A digest of the protocol:
as §1

In experiment [6] the test system is A549. Nature of the experiment: Effect on sphingolipidome in human A549 cells assessed as increase in total ceramides at 10 uM after 24 hrs by UPLC-TOF analysis. Type of experiment: functional, cell-based. The procedure, abridged: as §1
Experiment [7] concerns A549. Nature of the experiment: Effect on sphingolipidome in human A549 cells assessed as increase in dihydroceramide per 10^6 cells at 10 uM after 24 hrs by UPLC-TOF analysis relative to control. The experiment is classed as functional. A digest of the protocol:
as §1

Experiment [8] relates to HCT-116. Briefly: Induction of apoptosis in human HCT116 cells at 15 uM after 14 hrs by Annexin V-propidium iodide staining based flow cytometry. The experiment is classed as functional, cell-based. The procedure, abridged: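 HCT116 (clone 40–16) in low-glucose DMEM with 10% FBS and 1% penicillin–streptomycin, seeded 2.5×10⁵ cells/mL. After 24 h, medium replaced with compound-containing medium; ethanol vehicle to controls. After incubation, cells PBS-washed, trypsinized, stained with Annexin V and propidium iodide, analysed by flow cytometry. Mean ± SD, 3 experiments in triplicate.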
(In general: Flow cytometry measures light scatter and fluorescence of single cells or particles in a stream.)

Experiment [9] concerns HCT-116. Briefly: Effect on sphingolipidome in human HCT116 cells assessed as increase in glucosyldihydroceramides per 10^6 cells at 10 uM after 14 hrs by UPLC-TOF analysis relative to control. The experiment is classed as functional, cell-based. The procedure, abridged:
as §1

The test system of experiment [10] is HCT-116. Briefly: Induction of […] in human HCT116 cells at 20 uM after 14 hrs by Annexin V-propidium iodide staining based flow cytometry. Type of experiment: functional.
Experiment [11] deals with HCT-116. Nature of the experiment: Effect on sphingolipidome in human HCT116 cells assessed as reduction in glucosylceramides per 10^6 cells at 10 uM after 14 hrs by UPLC-TOF analysis relative to control. Type of experiment: functional, cell-based. A digest of the protocol:
as §1

For experiment [12], the system named is HCT-116. Briefly: Effect on sphingolipidome in human HCT116 cells assessed as reduction in sphingomyelins per 10^6 cells at 10 uM after 14 hrs by UPLC-TOF analysis relative to control. Type of experiment: functional, cell-based. The procedure, abridged: as §1
Experiment [13] concerns A549. Nature of the experiment: Effect on sphingolipidome in human A549 cells assessed as increase in C18-ceramide per 10^6 cells at 10 uM after 24 hrs by UPLC-TOF analysis (reference value: 4.8 +/- 0.5 pmol/10^6 cells). Type of experiment: functional. A digest of the protocol:
as §1

In experiment [14] the target is T1, Lysosomal acid glucosylceramidase (Homo sapiens) (UniProt P04062).
T1 sequence (whole entry): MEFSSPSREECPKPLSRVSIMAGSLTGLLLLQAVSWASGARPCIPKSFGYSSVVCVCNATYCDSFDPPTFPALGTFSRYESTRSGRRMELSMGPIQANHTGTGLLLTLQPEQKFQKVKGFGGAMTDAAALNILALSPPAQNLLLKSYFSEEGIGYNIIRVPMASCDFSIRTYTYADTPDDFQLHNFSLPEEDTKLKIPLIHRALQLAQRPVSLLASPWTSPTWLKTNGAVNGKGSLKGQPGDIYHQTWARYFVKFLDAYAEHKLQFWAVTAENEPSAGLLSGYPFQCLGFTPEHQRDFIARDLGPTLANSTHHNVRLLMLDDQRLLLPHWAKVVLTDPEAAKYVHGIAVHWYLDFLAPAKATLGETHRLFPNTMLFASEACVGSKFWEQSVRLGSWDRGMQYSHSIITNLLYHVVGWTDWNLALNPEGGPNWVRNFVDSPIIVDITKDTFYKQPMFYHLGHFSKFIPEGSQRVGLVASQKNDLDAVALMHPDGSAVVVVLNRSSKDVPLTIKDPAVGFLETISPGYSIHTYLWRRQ
Briefly: Inhibition of human glucocerebrosidase using 4-methylumbelliferyl beta-D-glucoside as substrate at 100 uM preincubated prior substrate addition measured after 45 mins by spectrophotometry.

Experiment [15] relates to HCT-116. Nature of the experiment: Effect on sphingolipidome in human HCT116 cells assessed as reduction in C16-sphingomyelin per 10^6 cells at 10 uM after 14 hrs by UPLC-TOF analysis relative to control. The experiment is classed as functional, cell-based. A digest of the protocol: as §1
The test system of experiment [16] is HCT-116. Briefly: Effect on sphingolipidome in human HCT116 cells assessed as dihydrosphingosine-1-phosphate level per 10^6 cells at 10 uM after 14 hrs […] relative to control. Type of experiment: functional, cell-based.
Experiment [17] has as its target T2, Sphingolipid delta(4)-desaturase DES1 (Homo sapiens) (UniProt O15121).
T2 sequence (whole entry): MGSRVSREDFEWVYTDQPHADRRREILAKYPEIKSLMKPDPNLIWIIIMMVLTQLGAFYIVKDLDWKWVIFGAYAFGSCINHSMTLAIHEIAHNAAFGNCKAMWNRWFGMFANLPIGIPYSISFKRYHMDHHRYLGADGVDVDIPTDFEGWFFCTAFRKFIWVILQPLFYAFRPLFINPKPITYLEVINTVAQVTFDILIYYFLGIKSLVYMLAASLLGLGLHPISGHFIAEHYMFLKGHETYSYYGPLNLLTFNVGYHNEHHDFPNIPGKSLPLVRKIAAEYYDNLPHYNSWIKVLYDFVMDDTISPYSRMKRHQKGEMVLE
Briefly: Inhibition of Des1 in human HCT116 cells assessed as formation of CerC6NBD from dhCerC6NBD at =>100 uM after 4 hrs by HPLC-FD analysis. Type of experiment: cell-based. The settings on record: HCT-116. A digest of the protocol: (§2)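 Des1 activity in A549 and HCT116 cells: intact cells seeded 2×10⁵/well and incubated 4 h with dhCerC6NBD and compound. Dose–response used cell lysates incubated 4 h with 10 µM dhCerC6NBD plus graded compound. CerC6NBD measured by HPLC with fluorescence detection. IC50 from sigmoidal variable-slope regression; mean ± SD, three experiments in triplicate.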

Experiment [18] has as its target T2, Sphingolipid delta(4)-desaturase DES1 (Homo sapiens). Nature of the experiment: Inhibition of Des1 in human A549 cells assessed as formation of CerC6NBD from dhCerC6NBD at =>100 uM after 4 hrs by HPLC-FD analysis. Type of experiment: cell-based. The procedure, abridged: as §2
Experiment [19] deals with T1, Lysosomal acid glucosylceramidase (Homo sapiens). Briefly: Inhibition of glucocerebrosidase in human A549 cells using 4-methylumbelliferyl beta-D-glucoside as substrate at 20 uM after 45 mins by spectrophotometry. The experiment is classed as cell-based.

As a reminder, the inhibition is how much of the control response was suppressed. `CCCCCCCCCCCCCS/C=C/[C@H](CO)NC(=O)CCCCCCC`: the Activity was determined as 16 pmol in the experiment with HCT-116 [1], 1.25 pmol in the experiment on HCT-116 [2] and 11.5 pmol in the experiment with A549 [13]. In addition, the outcome in the experiment on HCT-116 [3], in the experiment on HCT-116 [4], in the experiment with HCT-116 [8], with HCT-116 [9], in the experiment on HCT-116 [11] and with HCT-116 [12] was Active. For the same compound, in the experiment on HCT-116 [15], the result was Active. Moreover, the “fold change (FC)” value in the experiment on HCT-116 [5] came out at 8.5; in the experiment with A549 [7], 3.5. The outcome in the experiment on A549 [6], with HCT-116 [10] and in the experiment with HCT-116 [16] was inactive. Besides, the inhibition result in experiment [14] was “inactive”.

`CCCCCCCCCCCCCS/C=C/[C@H](CO)NC(=O)C(C)(C)C`: the figures for the Activity in the experiment on HCT-116 [1], in the experiment with HCT-116 [2] and in the experiment with A549 [13] were 10.8 pmol, 2.17 pmol and 7 pmol, respectively. Also, the result in the experiment on HCT-116 [3], in the experiment with HCT-116 [4], with HCT-116 [8], in the experiment with HCT-116 [9], in the experiment with HCT-116 [11] and with HCT-116 [12] was Active. In addition, the result with HCT-116 [15] was Active. In addition, the “fold change (FC)” value in the experiment with HCT-116 [5] amounted to 4.5; in the experiment with A549 [7] it was 1.9. For the same compound, the result in the experiment on A549 [6], with HCT-116 [10] and with HCT-116 [16] was inactive. Also, the inhibition in experiment [17] and in experiment [18] was 50% throughout. Besides, the inhibition result in experiment [14] and in [19] was “inactive” in each case.

As to `CCCCCCCCCCCCCS/C=C/[C@H](CO)NC(=O)c1ccc(C(C)(C)C)cc1`, in the experiment on A549 [6], the result was inactive. Further, the inhibition in experiment [17] and in [18] was 50% in each case. Also, in experiment [14], the inhibition entry was “inactive”.
